Experimental findings from ChEMBL document CHEMBL1157645, “Synthesis of 2-(thienyl-2-yl or -3-yl)-4-furyl-6-aryl pyridine derivatives and evaluation of their topoisomerase I and II inhibitory activity, cytotoxicity, and structure-activity relationship” (Bioorg Med Chem, 2010) are described below.

In one assay the test system is HeLa. The assay can be described thus: Cytotoxicity against human HeLa cells in presence of 10% fetal bovine serum. In kind it is functional, cell-based. The essentials: (§1)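 Cells cultured per supplier's instructions and seeded at 2–4 × 10⁴ cells per well. On day 2 the medium was replaced with medium containing graded compound concentrations. On day 4 cell counting kit-8 was added for a further 4 h, and absorbance was read at 450 nm. Values are 50% inhibitory concentrations, given as mean from three experiments run in triplicate.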

The test system of a further assay is K562. The assay can be described thus: Cytotoxicity against human K562 cells in presence of 10% fetal bovine serum. In kind it is functional, cell-based. The essentials:
as §1

In the next assay the test system is MCF7. The assay can be described thus: Cytotoxicity against human MCF7 cells in presence of 10% fetal bovine serum. The assay is classed as functional. Summed up: as §1
Assay [1] concerns the target DNA topoisomerase 2-alpha (Homo sapiens) (UniProt P11388). Briefly: Inhibition of human recombinant DNA topoisomerase 2 assessed as inhibition of relaxation of supercoiled pBR322 DNA at 100 uM by agarose gel electrophoresis. The essentials:
(§2)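 pBR322 DNA was incubated with two units of human topo IIα, with or without compound (DMSO stocks at 20 mM), in 10 mM Tris–HCl pH 7.9 with 50 mM NaCl, 5 mM MgCl₂, 1 mM EDTA, 1 mM ATP and BSA, for 30 min at 30 °C. The reaction was stopped with EDTA and run on 1% agarose in TAE at 25 V for 4 h. Gels were stained with ethidium bromide, and supercoiled DNA was quantified under UV.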

Assay [2] has the same target. The assay can be described thus: Inhibition of human recombinant DNA topoisomerase 2 assessed as inhibition of relaxation of supercoiled pBR322 DNA at 20 uM by agarose gel electrophoresis. The essentials:
as §2

Another assay concerns DU-145. The assay can be described thus: Cytotoxicity against human DU145 cells in presence of 10% fetal bovine serum. The assay is classed as functional, cell-based. The essentials:
as §1

Assay [3] concerns the target T1, DNA topoisomerase 1 (Homo sapiens) (UniProt P11387).
T1 sequence (whole entry): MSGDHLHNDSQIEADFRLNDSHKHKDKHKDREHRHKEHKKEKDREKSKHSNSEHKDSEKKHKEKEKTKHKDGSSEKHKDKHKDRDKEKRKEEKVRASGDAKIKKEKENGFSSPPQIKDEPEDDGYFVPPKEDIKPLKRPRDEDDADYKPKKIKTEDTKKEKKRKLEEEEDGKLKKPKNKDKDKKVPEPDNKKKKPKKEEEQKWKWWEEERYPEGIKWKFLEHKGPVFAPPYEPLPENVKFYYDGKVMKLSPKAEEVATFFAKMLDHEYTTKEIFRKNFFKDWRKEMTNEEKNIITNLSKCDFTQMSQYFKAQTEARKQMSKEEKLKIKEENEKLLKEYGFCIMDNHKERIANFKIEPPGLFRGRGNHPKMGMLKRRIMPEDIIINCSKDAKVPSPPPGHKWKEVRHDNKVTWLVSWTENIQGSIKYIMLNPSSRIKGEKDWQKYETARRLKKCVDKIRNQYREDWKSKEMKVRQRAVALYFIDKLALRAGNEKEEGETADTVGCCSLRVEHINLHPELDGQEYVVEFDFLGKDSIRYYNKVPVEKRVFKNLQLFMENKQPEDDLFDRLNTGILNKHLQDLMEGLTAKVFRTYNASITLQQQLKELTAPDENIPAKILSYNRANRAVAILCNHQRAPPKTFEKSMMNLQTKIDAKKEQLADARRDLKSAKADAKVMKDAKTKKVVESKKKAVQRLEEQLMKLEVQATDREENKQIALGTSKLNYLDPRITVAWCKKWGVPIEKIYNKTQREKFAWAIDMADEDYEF
Briefly: Inhibition of human recombinant topoisomerase 1 assessed as inhibition of relaxation of supercoiled pBR322 DNA at 20 uM by agarose gel electrophoresis. Summed up: (§3)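 100 ng pBR322 DNA was incubated with 0.4 units of recombinant human topo I, with or without compound (DMSO stocks at 20 mM), for 30 min at 37 °C in 10 mM Tris–HCl pH 7.9, 150 mM NaCl, 0.1% BSA, 1 mM spermidine and 5% glycerol. The reaction was stopped with sarkosyl/bromophenol blue/glycerol and run on 1% agarose in TAE at 15 V for 7 h. Relaxation was read from ethidium bromide staining.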

The test system of another assay is HCT-15. The assay can be described thus: Cytotoxicity against human HCT15 cells in presence of 10% fetal bovine serum. In kind it is functional, cell-based. The essentials: as §1
Assay [4] deals with T1, DNA topoisomerase 1 (Homo sapiens). The assay can be described thus: Inhibition of human recombinant topoisomerase 1 assessed as inhibition of relaxation of supercoiled pBR322 DNA at 100 uM by agarose gel electrophoresis. Summed up: as §3

Sequence of DNA topoisomerase 2-alpha (Homo sapiens) (P11388 whole entry): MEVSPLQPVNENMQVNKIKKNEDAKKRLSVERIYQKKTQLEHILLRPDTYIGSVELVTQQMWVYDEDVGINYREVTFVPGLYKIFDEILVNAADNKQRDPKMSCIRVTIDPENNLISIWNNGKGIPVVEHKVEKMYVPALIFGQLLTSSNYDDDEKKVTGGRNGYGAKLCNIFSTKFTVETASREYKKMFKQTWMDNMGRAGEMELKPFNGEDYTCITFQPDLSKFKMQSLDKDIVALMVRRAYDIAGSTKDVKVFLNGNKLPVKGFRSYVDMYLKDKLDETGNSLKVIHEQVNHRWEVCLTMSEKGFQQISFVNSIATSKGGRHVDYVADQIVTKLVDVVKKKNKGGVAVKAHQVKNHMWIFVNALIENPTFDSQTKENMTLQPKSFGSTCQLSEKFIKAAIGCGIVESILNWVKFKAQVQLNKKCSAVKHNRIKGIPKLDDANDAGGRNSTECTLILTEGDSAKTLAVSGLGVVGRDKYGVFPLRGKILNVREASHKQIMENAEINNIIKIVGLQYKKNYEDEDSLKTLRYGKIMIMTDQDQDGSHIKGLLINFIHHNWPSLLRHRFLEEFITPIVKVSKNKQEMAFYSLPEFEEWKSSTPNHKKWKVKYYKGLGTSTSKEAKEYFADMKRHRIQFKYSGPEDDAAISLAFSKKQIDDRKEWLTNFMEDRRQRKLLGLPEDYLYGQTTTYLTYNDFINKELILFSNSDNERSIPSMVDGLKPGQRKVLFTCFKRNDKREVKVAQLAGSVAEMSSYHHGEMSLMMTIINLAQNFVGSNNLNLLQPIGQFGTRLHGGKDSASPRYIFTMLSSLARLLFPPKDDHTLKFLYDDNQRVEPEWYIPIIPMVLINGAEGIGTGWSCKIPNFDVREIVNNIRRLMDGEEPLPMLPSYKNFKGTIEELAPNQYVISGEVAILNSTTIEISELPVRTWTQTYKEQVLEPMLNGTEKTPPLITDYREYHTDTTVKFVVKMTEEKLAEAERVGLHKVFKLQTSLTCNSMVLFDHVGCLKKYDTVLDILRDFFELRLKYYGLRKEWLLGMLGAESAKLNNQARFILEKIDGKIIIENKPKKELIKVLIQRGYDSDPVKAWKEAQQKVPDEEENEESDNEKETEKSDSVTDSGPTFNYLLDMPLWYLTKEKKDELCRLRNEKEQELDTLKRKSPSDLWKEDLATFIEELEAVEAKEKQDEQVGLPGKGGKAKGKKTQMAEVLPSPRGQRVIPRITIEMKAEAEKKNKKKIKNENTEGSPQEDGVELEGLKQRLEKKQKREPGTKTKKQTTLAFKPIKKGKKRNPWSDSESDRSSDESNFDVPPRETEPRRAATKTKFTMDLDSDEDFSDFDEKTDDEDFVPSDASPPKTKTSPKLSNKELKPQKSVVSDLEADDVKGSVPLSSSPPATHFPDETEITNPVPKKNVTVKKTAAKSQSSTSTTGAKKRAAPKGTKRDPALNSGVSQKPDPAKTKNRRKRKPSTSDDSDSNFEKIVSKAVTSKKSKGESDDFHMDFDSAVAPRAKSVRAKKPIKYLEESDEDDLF

As for `Clc1ccc(-c2cc(-c3ccc(Cl)o3)cc(-c3cccs3)n2)cc1`, the IC50 – broadly, the concentration needed to halve the response being measured – in the assay with HeLa was determined as 21.3 µM; in the assay with K562, 20.9 µM; in the assay with MCF7 it was 2.45 µM; with DU-145, 19.2 µM; in the assay on HCT-15, 14.2 µM. For the same molecule, the inhibition (as a rule, the percentage by which the read-out fell short of the control) came to 42.5% in assay [1], 38.1% in [2], 6.3% in assay [3] and 38.9% in [4].

In the case of `Clc1ccc(-c2cc(-c3cccs3)nc(-c3ccccc3Cl)c2)o1`, the IC50 in the assay on HeLa turned out to be 18.5 µM; with K562 it was 17.2 µM; with MCF7, 1.93 µM; with DU-145, 16.8 µM; with HCT-15 it was 6.19 µM. The inhibition was found to be 35% in [1], 15.4% in assay [2], 8% in assay [3] and 41.3% in assay [4].

With `Clc1ccc(-c2cc(-c3ccco3)nc(-c3cccs3)c2)o1`, the IC50 was 18.8 µM with HeLa; 16 µM with K562; 5.27 µM in the assay on MCF7; 21.8 µM in the assay on DU-145; more than 50 µM with HCT-15. Moreover, the figures for the inhibition in assay [1], in assay [2] and in assay [4] were 38.5%, 25.5% and 16%, respectively.

With `Clc1cccc(-c2cc(-c3ccc(Cl)o3)cc(-c3ccsc3)n2)c1`, the concentration for half-maximal inhibition (IC50) is 8.71 µM in the assay on HeLa; 23 µM in the assay with K562; 4.26 µM with MCF7; 10.4 µM with DU-145; 13.7 µM in the assay with HCT-15. In addition, the inhibition in assay [1] was determined as 75.9%; in [2], 75.4%; in assay [4], 0%.

On to `Cc1ccc(-c2cc(-c3ccc(Cl)o3)cc(-c3ccsc3)n2)o1`, for which the half-inhibitory concentration (IC50) with HeLa was more than 50 µM; in the assay with K562, 23.3 µM; in the assay with MCF7, 1.42 µM; with DU-145 it was 18.5 µM; with HCT-15, more than 50 µM. Also, the inhibition in assay [1] turned out to be 62.6%; in assay [2], 34.7%; in assay [4], 9.1%.

Turning to `Cc1cccc(-c2cc(-c3ccc(Cl)o3)cc(-c3ccsc3)n2)c1`, the IC50 worked out at 20.3 µM in the assay on HeLa; 20.2 µM in the assay with K562; 1.28 µM with MCF7; 17.9 µM in the assay on DU-145; 21.7 µM with HCT-15. Moreover, the inhibition in assay [1] came out at 64.1%; in assay [2], 56.7%; in [4] it was 7.5%.

Regarding `Cc1ccc(-c2cc(-c3ccc(Cl)o3)cc(-c3ccsc3)n2)cc1`, the IC50 in the assay with HeLa turned out to be 16.2 µM; in the assay on K562, 19.9 µM; with MCF7, 0.63 µM; with DU-145, 21.2 µM; in the assay on HCT-15, 7.41 µM. In addition, the inhibition in [1] was found to be 78.9%; in assay [2] it was 70.2%; in [4], 2.6%.

For the molecule `Clc1ccc(-c2cc(-c3ccc(Cl)o3)cc(-c3ccsc3)n2)cc1`, the IC50 stood at 8.41 µM in the assay with HeLa; 18.7 µM in the assay with K562; 1.77 µM in the assay on MCF7; 19.5 µM in the assay on DU-145; 5.19 µM in the assay with HCT-15. In addition, the inhibition is 75.9% in [1], 65.7% in assay [2], 5.2% in assay [3] and 29.8% in assay [4].

As to `Cc1ccc(-c2cc(-c3ccc(Cl)o3)cc(-c3cccs3)n2)cc1`, the IC50 in the assay with HeLa stood at 16.3 µM; in the assay with K562, 21.5 µM; in the assay on MCF7 it was 1.33 µM; with DU-145 it was 19.3 µM; in the assay on HCT-15, 9.89 µM. In addition, the inhibition in [1] stood at 21.8%; in assay [3], 9.3%; in [4] it was 41.8%.

Regarding `Clc1cccc(-c2cc(-c3ccc(Cl)o3)cc(-c3cccs3)n2)c1`, the IC50 in the assay with HeLa was 12.8 µM; in the assay on K562 it was 19.8 µM; in the assay on MCF7, 2.86 µM; in the assay with DU-145, 18.1 µM; in the assay with HCT-15, 15.5 µM. The inhibition was 44.7% in [1], 32.7% in assay [2], 8.5% in assay [3] and 42% in [4].

Take `Cc1ccccc1-c1cc(-c2ccc(Cl)o2)cc(-c2ccsc2)n1`: the IC50 came to 9.77 µM in the assay on HeLa; 18.4 µM in the assay on K562; 1.23 µM in the assay on MCF7; 24.8 µM in the assay on DU-145; 4.63 µM with HCT-15. Further, the inhibition in [1] is 59.6%; in assay [2], 46.3%; in assay [4] it was 6.7%.

On to `Clc1ccc(-c2cc(-c3ccsc3)nc(-c3ccco3)c2)o1`, for which the IC50 with HeLa is more than 50 µM; in the assay on K562, 22.4 µM; with MCF7, 21.3 µM; with DU-145 it was 18.9 µM; in the assay with HCT-15, more than 50 µM. The figures for the inhibition in assay [1], in assay [2] and in assay [4] were 78.6%, 63.8% and 8.2%, respectively.
